Results from ChEMBL document CHEMBL4699485, “Discovery and Development of SPR519 as a Potent, Selective, and Orally Bioavailable Inhibitor of PI3Kα and mTOR Kinases for the Treatment of Solid Tumors” (J Med Chem, 2020).

How the values were obtained:
[1] = Cmax in Swiss mouse at 1 mg/kg, po via gavage by LC-MS/MS analysis; format: ADME, organism-based; design: route oral, dose 1 mg/kg; details: in vivo
In short: (§1)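 Female Swiss mice (n=3/group), fasted overnight, given single oral gavage dose in 0.5% CMC/0.5% Tween 80 (10 mL/kg) at 1, 3 or 10 mg/kg. Serial blood sampling at 0.16–8 h into heparinized tubes. Plasma extracted with acetonitrile containing verapamil internal standard and quantified by LC-MS/MS. Cmax, Tmax, AUC and t1/2 derived from the concentration–time profile.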

[2] = Toxicity in Swiss mouse assessed as morphological changes in lung at 30 mg/kg, po administered twice daily via gavage for 5 days and measured post last dose; format: organism-based; details: in vivo, 120 h, time 5 day
In short: (§2)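 Female Swiss mice (3 treated, 2 controls) were gavaged twice daily for 5 days, with compound in 0.5% CMC and Tween 80. After the last dosing the animals were sacrificed. Liver, kidney, lung, uterus and brain were excised and inspected visually for morphology and color change.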

[3] = Toxicity in Swiss mouse assessed as discoloration of uterus at 30 mg/kg, po administered twice daily via gavage for 5 days and measured post last dose; format: organism-based; details: in vivo, 120 h, time 5 day; in short: as §2
[4] = molecular target: RAC-beta serine/threonine-protein kinase (Homo sapiens) (UniProt P31751); experiment: Inhibition of human AKT2 at 1 uM using fluorescently labeled peptide substrate measured after 3 hrs by microfluidic mobility shift assay relative to control
In short: (§3)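 Single-concentration screen at 1 µM in duplicate, 1% final DMSO. Kinase (typically 1 nM), fluorescently labeled peptide substrate (typically 1 µM), ATP at Km and Mg²⁺ incubated about 3 h at 25 °C, then EDTA-quenched. Substrate and phosphorylated product separated by microfluidic electrophoresis and quantified by fluorescence.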

[5] = Toxicity in Swiss mouse assessed as loss of appetite at 10 mg/kg, po administered twice daily via gavage for 5 days and measuring daily during compound dosing; format: organism-based; details: in vivo, 120 h, time 5 day
In short: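 Female Swiss mice (3 treated, 2 vehicle controls) received oral gavage twice daily for 5 days, with compound formulated in 0.5% CMC and Tween 80. Body weight, body temperature, body coat, feed intake, eyes, feces and general activity were observed daily.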

HCT-116 = experiment: Antitumor activity against human HCT-116 cells xenografted in po dosed CD1 nude mouse assessed as reduction in tumor volume administered once daily for 21 days and measured at 3 days interval during compound dosing; format: functional, organism-based; details: dose mg/kg 2.5-20, time 21.0 day
In short: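 Female CD1 nude mice bearing subcutaneous HCT116 xenografts, randomized at average tumor size 120–130 mm³, five per group. Dosed orally once daily at 2.5, 5, 10 or 20 mg/kg for 21 days alongside a vehicle control. Caliper measurement of tumor volume as (width² × length)/2, monitored every third day.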

SK-OV-3 [6] = experiment: Antitumor activity against human SK-OV-3 cells xenografted in po dosed CD1 nude mouse assessed as reduction in tumor volume administered once daily for 27 days and measured at 3 days interval during compound dosing; format: functional, organism-based; details: dose mg/kg 2.5-10, time 27.0 day
In short: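 Female CD1 nude mice bearing subcutaneous SK-OV-3 xenografts, randomized at average tumor size 120–130 mm³, five per group. Given oral doses of 2.5, 5 or 10 mg/kg once daily for 27 days alongside a vehicle control. Tumor volume from caliper length and width as (width² × length)/2, tracked every third day. Two-way ANOVA with Dunnett's test, n=5.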

[7] = molecular target: Inhibitor of nuclear factor kappa-B kinase subunit epsilon (Homo sapiens) (UniProt Q14164); experiment: Inhibition of human IKBKE at 1 uM using fluorescently labeled peptide substrate measured after 3 hrs by microfluidic mobility shift assay relative to control; in short: as §3
SK-OV-3 [8] = experiment: Antiproliferative activity against human SK-OV-3 cells after 48 hrs by MTT assay; format: functional, cell-based; details: SK-OV-3, 48 h
In short: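 SK-OV-3 cells grown in McCoy's 5a with 10% FBS, 100 U/mL penicillin and 100 µg/mL streptomycin at 37 °C, 5% CO2, seeded at 10000 cells/well. Treated 48 h across 20 µM–0.001 µM. MTT (5 mg/mL in PBS) added for 4 h, DMSO solubilization, absorbance read at 550 nm. Four-parameter curve fit of % inhibition.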

A2780 = experiment: Antiproliferative activity against human A2780 cells after 48 hrs by MTT assay; format: functional, cell-based; details: A2780, 48 h
In short: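 A2780 cells grown in DMEM with 10% FBS, L-glutamine and antibiotics, seeded at 10000 cells/well and allowed to adhere overnight. Treated 48 h across 20 µM–0.001 µM. MTT (5 mg/mL in PBS) added for 4 h, formazan dissolved in DMSO, absorbance read at 550 nm. % inhibition fit to a four-parameter log inhibitor vs response curve.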

[9] = Cmax in Swiss mouse at 3 mg/kg, po via gavage by LC-MS/MS analysis; format: ADME, organism-based; design: route oral, dose 3 mg/kg; details: in vivo; in short: as §1
[10] = Toxicity in Swiss mouse assessed as morphological changes in brain at 30 mg/kg, po administered twice daily via gavage for 5 days and measured post last dose; format: organism-based; details: in vivo, 120 h, time 5 day; in short: as §2
[11] = Toxicity in Swiss mouse assessed as morphological changes in uterus at 30 mg/kg, po administered twice daily via gavage for 5 days and measured post last dose; format: organism-based; details: in vivo, 120 h, time 5 day; in short: as §2
[12] = molecular target: RAC-gamma serine/threonine-protein kinase (Homo sapiens) (UniProt Q9Y243); experiment: Inhibition of human AKT3 at 1 uM using fluorescently labeled peptide substrate measured after 3 hrs by microfluidic mobility shift assay relative to control; in short: as §3
[13] = Toxicity in Swiss mouse assessed as discoloration of liver at 30 mg/kg, po administered twice daily via gavage for 5 days and measured post last dose; format: organism-based; details: in vivo, 120 h, time 5 day; in short: as §2
[14] = molecular target: Angiopoietin-1 receptor (Homo sapiens) (UniProt Q02763); experiment: Inhibition of human TIE2 at 1 uM using fluorescently labeled peptide substrate measured after 3 hrs by microfluidic mobility shift assay relative to control; in short: as §3
[15] = molecular target: Inhibitor of nuclear factor kappa-B kinase subunit beta (Homo sapiens) (UniProt O14920); experiment: Inhibition of human IKBKB at 1 uM using fluorescently labeled peptide substrate measured after 3 hrs by microfluidic mobility shift assay relative to control; in short: as §3
[16] = Toxicity in Swiss mouse assessed as discoloration of brain at 30 mg/kg, po administered twice daily via gavage for 5 days and measured post last dose; format: organism-based; details: in vivo, 120 h, time 5 day; in short: as §2
[17] = Drug level in Swiss mouse kidney at 30 mg/kg, po administered twice daily via gavage for 5 days and measured post last dose by LC-MS/MS analysis; format: ADME, organism-based; details: time 5 day, read-out: Drug uptake
In short: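 Female Swiss mice (n=3) given 30 mg/kg in 0.5% CMC/Tween 80 by oral gavage twice daily for 5 days, with two vehicle controls. After sacrifice, liver, kidney, lung, uterus and brain were collected, homogenized in water and solvent-extracted. Drug concentration (ng/g) measured by LC-MS/MS.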

[18] = molecular target: Serine/threonine-protein kinase mTOR (Homo sapiens, UniProt P42345); experiment: Inhibition of human mTOR at 1 uM using fluorescently labeled peptide substrate measured after 3 hrs by microfluidic mobility shift assay relative to control
In short: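 Single-concentration screen at 1 µM in duplicate wells, in a 23-kinase panel using microfluidic mobility shift. Compound was diluted from a 100x DMSO stock, with 1% DMSO final. Kinase (typically 1 nM), fluorescent peptide substrate (typically 1 µM), ATP at 1x Km and Mg2+ were incubated typically 3 h at 25 °C, then quenched with EDTA. Substrate and phospho-product were separated electrophoretically and quantified by fluorescence.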

[19] = Elimination half life in Swiss mouse at 10 mg/kg, po via gavage by LC-MS/MS analysis; format: ADME, organism-based; details: in vivo, read-out: beta t1/2 (converted); in short: as §1

Sequence of Angiopoietin-1 receptor (Homo sapiens) (Q02763 whole entry): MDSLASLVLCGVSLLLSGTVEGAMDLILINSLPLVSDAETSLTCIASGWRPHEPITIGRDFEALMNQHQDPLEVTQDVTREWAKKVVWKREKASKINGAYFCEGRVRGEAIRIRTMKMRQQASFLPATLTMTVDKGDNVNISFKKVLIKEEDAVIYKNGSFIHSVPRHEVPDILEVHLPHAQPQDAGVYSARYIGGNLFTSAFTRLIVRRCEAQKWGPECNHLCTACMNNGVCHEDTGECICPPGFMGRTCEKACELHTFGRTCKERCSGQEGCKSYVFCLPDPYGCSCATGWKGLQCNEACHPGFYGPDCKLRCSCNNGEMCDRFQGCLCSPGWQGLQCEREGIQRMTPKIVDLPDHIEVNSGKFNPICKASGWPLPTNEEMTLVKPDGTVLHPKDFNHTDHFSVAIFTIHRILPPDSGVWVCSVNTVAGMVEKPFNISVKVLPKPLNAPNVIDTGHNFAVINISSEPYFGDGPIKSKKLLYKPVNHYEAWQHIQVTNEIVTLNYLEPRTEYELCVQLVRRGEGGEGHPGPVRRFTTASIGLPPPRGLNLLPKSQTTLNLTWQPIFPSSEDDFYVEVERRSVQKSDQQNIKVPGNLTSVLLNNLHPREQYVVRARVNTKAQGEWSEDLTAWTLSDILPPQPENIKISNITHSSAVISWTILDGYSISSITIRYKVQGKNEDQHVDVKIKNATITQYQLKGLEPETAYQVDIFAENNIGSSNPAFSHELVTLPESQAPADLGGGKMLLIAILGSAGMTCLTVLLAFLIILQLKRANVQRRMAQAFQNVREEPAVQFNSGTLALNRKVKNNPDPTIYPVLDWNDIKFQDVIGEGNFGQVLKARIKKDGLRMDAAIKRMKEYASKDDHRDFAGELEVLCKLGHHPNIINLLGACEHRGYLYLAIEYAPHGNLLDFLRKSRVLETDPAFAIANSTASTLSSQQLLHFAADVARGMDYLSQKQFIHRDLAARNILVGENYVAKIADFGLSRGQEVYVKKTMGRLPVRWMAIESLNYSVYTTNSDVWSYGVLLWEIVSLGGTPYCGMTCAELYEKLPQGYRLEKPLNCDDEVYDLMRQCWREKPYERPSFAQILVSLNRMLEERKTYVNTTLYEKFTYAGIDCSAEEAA
Sequence of Inhibitor of nuclear factor kappa-B kinase subunit epsilon (Homo sapiens) (Q14164 whole entry): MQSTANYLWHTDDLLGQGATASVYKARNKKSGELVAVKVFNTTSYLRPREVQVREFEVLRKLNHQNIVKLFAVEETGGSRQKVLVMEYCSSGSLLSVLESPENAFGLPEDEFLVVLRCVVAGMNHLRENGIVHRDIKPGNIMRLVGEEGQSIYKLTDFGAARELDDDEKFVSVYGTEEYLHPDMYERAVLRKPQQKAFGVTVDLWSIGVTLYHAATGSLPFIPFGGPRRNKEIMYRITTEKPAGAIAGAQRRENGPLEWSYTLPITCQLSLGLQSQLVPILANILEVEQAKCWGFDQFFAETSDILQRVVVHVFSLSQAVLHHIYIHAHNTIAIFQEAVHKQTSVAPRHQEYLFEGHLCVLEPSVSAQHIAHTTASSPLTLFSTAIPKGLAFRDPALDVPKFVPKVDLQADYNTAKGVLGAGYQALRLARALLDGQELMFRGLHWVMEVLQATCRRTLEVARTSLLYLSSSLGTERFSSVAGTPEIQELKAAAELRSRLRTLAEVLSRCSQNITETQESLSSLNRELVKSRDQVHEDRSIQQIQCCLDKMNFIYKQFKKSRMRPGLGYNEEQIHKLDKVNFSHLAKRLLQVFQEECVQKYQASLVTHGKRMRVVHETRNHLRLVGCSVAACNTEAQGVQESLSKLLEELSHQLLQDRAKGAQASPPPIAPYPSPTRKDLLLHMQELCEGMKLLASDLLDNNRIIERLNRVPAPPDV
Sequence of RAC-beta serine/threonine-protein kinase (Homo sapiens) (P31751 whole entry): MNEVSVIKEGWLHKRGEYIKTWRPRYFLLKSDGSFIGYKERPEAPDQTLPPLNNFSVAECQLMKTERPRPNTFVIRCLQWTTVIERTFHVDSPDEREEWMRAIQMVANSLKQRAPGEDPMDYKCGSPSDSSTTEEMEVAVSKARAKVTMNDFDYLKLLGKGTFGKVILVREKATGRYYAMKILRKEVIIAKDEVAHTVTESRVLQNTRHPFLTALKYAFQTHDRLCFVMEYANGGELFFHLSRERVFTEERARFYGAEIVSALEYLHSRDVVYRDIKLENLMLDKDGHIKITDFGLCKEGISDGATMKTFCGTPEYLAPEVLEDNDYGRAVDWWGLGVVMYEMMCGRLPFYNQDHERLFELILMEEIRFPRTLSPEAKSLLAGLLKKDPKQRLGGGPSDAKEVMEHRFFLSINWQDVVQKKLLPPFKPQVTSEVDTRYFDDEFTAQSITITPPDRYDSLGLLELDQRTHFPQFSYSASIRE
Sequence of Inhibitor of nuclear factor kappa-B kinase subunit beta (Homo sapiens) (O14920 whole entry): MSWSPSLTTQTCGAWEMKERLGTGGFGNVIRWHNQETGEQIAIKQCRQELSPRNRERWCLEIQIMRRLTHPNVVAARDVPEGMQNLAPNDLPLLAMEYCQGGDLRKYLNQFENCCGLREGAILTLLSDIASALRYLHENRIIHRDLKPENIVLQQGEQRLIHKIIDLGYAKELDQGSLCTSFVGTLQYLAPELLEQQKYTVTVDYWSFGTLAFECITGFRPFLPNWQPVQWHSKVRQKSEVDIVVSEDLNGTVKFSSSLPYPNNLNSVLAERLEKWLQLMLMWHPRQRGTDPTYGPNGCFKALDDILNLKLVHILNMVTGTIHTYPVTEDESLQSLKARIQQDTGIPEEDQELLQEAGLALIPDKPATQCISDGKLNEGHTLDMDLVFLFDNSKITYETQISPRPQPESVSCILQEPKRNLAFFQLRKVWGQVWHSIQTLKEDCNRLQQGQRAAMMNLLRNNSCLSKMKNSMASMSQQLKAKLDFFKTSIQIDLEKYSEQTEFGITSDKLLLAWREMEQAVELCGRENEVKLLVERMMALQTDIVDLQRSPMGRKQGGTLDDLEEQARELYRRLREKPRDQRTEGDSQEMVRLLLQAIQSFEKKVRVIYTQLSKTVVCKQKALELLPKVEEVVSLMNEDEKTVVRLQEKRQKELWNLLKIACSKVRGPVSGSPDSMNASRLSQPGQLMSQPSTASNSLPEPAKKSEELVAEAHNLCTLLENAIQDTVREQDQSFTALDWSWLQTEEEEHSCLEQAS
Sequence of RAC-gamma serine/threonine-protein kinase (Homo sapiens) (Q9Y243 whole entry): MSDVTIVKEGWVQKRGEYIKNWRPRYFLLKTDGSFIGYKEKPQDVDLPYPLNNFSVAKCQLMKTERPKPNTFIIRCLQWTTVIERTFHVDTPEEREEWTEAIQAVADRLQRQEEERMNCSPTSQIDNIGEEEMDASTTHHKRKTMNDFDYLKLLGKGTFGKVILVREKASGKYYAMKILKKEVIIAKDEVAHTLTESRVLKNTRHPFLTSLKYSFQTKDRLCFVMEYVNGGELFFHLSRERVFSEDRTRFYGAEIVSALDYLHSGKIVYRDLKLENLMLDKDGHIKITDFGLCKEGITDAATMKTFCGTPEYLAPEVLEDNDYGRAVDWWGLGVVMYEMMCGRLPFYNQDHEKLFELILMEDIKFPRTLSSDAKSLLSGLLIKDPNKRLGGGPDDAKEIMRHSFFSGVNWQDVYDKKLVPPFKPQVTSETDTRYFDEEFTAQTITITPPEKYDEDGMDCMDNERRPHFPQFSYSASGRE

CN(C)C(=O)c1ccc(Oc2nc(-c3cnc(N)s3)nc(N3CCOCC3)n2)cc1
Cmax [1]: 5.01 µM | Activity [2]: Non-Toxic | Activity [3]: Non-Toxic | inhibition [4]: 0% | Activity [5]: Non-Toxic | Activity (HCT-116): Dose-dependent effect | Activity (SK-OV-3 [6]): Dose-dependent effect | inhibition [7]: -1% | EC50 (SK-OV-3 [8]): 500 nM | IC50 (A2780): 230 nM | Cmax [9]: 6.9 µM | Activity [10]: Non-Toxic | Activity [11]: Non-Toxic | inhibition [12]: -1% | Activity [13]: Toxic | inhibition [14]: 1% | inhibition [15]: -3% | Activity [16]: Non-Toxic | concentration at 120 h [17]: 160 ng/g | inhibition [18]: 89% | half-life [19]: 2.52 h
